From ChEMBL document CHEMBL1151773, “Synthesis and biological evaluation of amide derivatives of (5,6-dimethoxy-2,3-dihydro-1H-inden-1-yl)acetic acid as anti-inflammatory agents with reduced gastrointestinal ulcerogenecity” (Eur J Med Chem, 2008)

What was measured:
[1] = tested on: Rattus norvegicus; experiment: Antipyretic activity in Wistar rat assessed as change in LPS-induced rectal temperature at 100 mg/kg, po administered 30 mins before LPS challenge after 5 hrs; assay type: functional
Method in brief: (§1)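 Adult female Wistar rats, 170±20 g, fasted 24 h, dosed orally at 09:00; 30 min later E. coli 0111:B4 phenol-extracted LPS in apyrogenic saline given i.p. Rectal temperature by telethermometer probe just before and 1–7 h hourly after LPS; temperature index calculated from these readings. n = 6.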

[2] = tested on: Rattus norvegicus; experiment: Antipyretic activity in Wistar rat assessed as change in LPS-induced rectal temperature at 100 mg/kg, po administered 30 mins before LPS challenge after 1 hr; assay type: functional; method in brief: as §1
[3] = tested on: Rattus norvegicus; experiment: Antiinflammatory activity in po dosed Wistar rat assessed as inhibition of carrageenan-induced hind paw edema volume administered 60 mins before carrageenan challenge; assay type: functional
[4] = tested on: Rattus norvegicus; experiment: Toxicity in Wistar rat assessed as mortality at up to 1000 mg/kg, po after 24 hrs; assay type: organism-based; set-up: dose 1000 mg/kg, route oral; conditions: in vivo
[5] = tested on: Rattus norvegicus; experiment: Antiinflammatory activity in […] 50 mg/kg, ip pretreated Wistar rat assessed as inhibition carrageenan-induced hind paw edema volume at 100 mg/kg, po administered 60 mins before carrageenan challenge measured after 1 hr; assay type: functional
Method in brief: (§2)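 Rats pretreated with SKF-525A 50 mg/kg i.p.; 1 h later oral dose at 100 mg/kg. 1 h after dosing, 0.1 ml of 1% carrageenan given subplantar into the right hind paw.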

[6] = tested on: Rattus norvegicus; experiment: Gastrointestinal toxicity in Wistar rat assessed as ulcer index at 100 mg/kg, po after 14 days; assay type: organism-based; set-up: dose 100 mg/kg, route oral; conditions: in vivo, 336 h
Method in brief: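 Gastric mucosa examined for ulceration at post-mortem of female albino rats sacrificed at the end of the 14-day once-daily oral dosing in the Freund's adjuvant arthritis study; ulcer index scored per animal. Mean ± SEM, n = 6.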

[7] = tested on: Rattus norvegicus; experiment: Antiarthritic activity in Albino rat assessed as inhibition of Freund's complete adjuvant-induced paw volume at 100 mg/kg, po administered for 14 days daily once starting a day before adjuvant challenge measured on day 13; assay type: functional
Method in brief: (§3)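 Female albino rats, 160±10 g, six per group, dosed orally once daily for 14 days starting the day before 0.1 ml Freund's complete adjuvant into the right hind paw subplantar surface. Both hind paw volumes, measured up to a mark at the lateral malleolus, taken before and daily after adjuvant.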

[8] = tested on: Rattus norvegicus; experiment: Antiarthritic activity in Albino rat assessed as inhibition of Freund's complete adjuvant-induced paw volume at 100 mg/kg, po administered for 14 days daily once starting a day before adjuvant challenge measured on day 3; assay type: functional; method in brief: as §3
[9] = tested on: Rattus norvegicus; experiment: Antipyretic activity in Wistar rat assessed as change in LPS-induced rectal temperature at 100 mg/kg, po administered 30 mins before LPS challenge after 7 hrs; assay type: functional; method in brief: as §1
[10] = tested on: Rattus norvegicus; experiment: Antipyretic activity in Wistar rat assessed as change in LPS-induced rectal temperature at 100 mg/kg, po administered 30 mins before LPS challenge after 3 hrs; assay type: functional; method in brief: as §1
[11] = tested on: Rattus norvegicus; experiment: Antipyretic activity in Wistar rat assessed as change in LPS-induced rectal temperature at 100 mg/kg, po administered 30 mins before LPS challenge after 2 hrs; assay type: functional; method in brief: as §1
[12] = tested on: Rattus norvegicus; experiment: Antiinflammatory activity in Wistar rat assessed as inhibition of carrageenan-induced hind paw edema volume at 100 mg/kg, po administered 60 mins before carrageenan challenge after 4 hrs relative to control; assay type: functional
[13] = tested on: Rattus norvegicus; experiment: Antiinflammatory activity in […] 50 mg/kg, ip pretreated Wistar rat assessed as inhibition of carrageenan-induced hind paw edema volume at 100 mg/kg, po administered 60 mins before carrageenan challenge measured after 4 hrs; assay type: functional; method in brief: as §2
[14] = tested on: Rattus norvegicus; experiment: Antiinflammatory activity in […] 50 mg/kg, ip pretreated Wistar rat assessed as inhibition carrageenan-induced hind paw edema volume at 100 mg/kg, po administered 60 mins before carrageenan challenge measured after 2 hrs; assay type: functional; method in brief: as §2
[15] = tested on: Rattus norvegicus; experiment: Antiinflammatory activity in Wistar rat assessed as inhibition of carrageenan-induced hind paw edema volume at 100 mg/kg, po administered 60 mins before carrageenan challenge after 1 hr relative to control; assay type: functional
[16] = tested on: Mus musculus; experiment: Analgesic activity in Swiss albino mouse assessed as inhibition of acetic acid-induced writhing at 100 mg/kg, po administered 60 mins before acetic acid challenge after 5 to 15 mins relative to control; assay type: functional
Method in brief: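 Female Swiss albino mice, 20±5 g, fasted overnight with free water access, dosed orally; 1 h later injected i.p. with 1% v/v acetic acid at 0.1 ml/10 g. Writhes (full hind-limb extension) counted for 15 min, starting 5 min after injection; only animals giving 20 or more writhes used. % inhibition = 100(1−Wt/Wc) vs control group mean; six animals per group.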

[17] = tested on: Rattus norvegicus; experiment: Antiinflammatory activity in Wistar rat assessed as inhibition of carrageenan-induced hind paw edema volume at 100 mg/kg, po administered 60 mins before carrageenan challenge after 6 hrs relative to control; assay type: functional
[18] = tested on: Rattus norvegicus; experiment: Gastrointestinal toxicity in Wistar rat assessed as ulcer index at 100 mg/kg, po after 6 hrs; assay type: organism-based; set-up: dose 100 mg/kg, route oral; conditions: in vivo
Method in brief: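 Female Wistar rats, 175±25 g, fasted 24 h, dosed orally once; sacrificed 6 h later by cervical dislocation. Stomach opened along greater curvature, saline-washed, mucosa inspected with a hand lens. Lesions graded I (edema/hyperemia/petechiae), II (hemorrhagic lesions with small erosions), III (deep ulcers); UI = nI + 2nII + 3nIII. Mean ± SEM, n = 6.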

[19] = tested on: Rattus norvegicus; experiment: Antiinflammatory activity in Wistar rat assessed as inhibition of carrageenan-induced hind paw edema volume at 100 mg/kg, po administered 60 mins before carrageenan challenge after 2 hrs relative to control; assay type: functional
[20] = tested on: Rattus norvegicus; experiment: Antipyretic activity in Wistar rat assessed as change in LPS-induced rectal temperature at 100 mg/kg, po administered 30 mins before LPS challenge after 6 hrs; assay type: functional; method in brief: as §1
[21] = tested on: Rattus norvegicus; experiment: Antiarthritic activity in Freund's complete adjuvant challenged Albino rat model assessed as change in body weight at 100 mg/kg, po administered for 14 days daily once starting a day before adjuvant challenge; assay type: functional; conditions: 336 h, read-out: INH
[22] = tested on: Rattus norvegicus; experiment: Antiinflammatory activity in […] 50 mg/kg, ip pretreated Wistar rat assessed as inhibition of carrageenan-induced hind paw edema volume at 100 mg/kg, po administered 60 mins before carrageenan challenge measured after 24 hrs; assay type: functional; method in brief: as §2
[23] = tested on: Rattus norvegicus; experiment: Antipyretic activity in Wistar rat assessed as change in LPS-induced rectal temperature at 100 mg/kg, po administered 30 mins before LPS challenge after 4 hrs; assay type: functional; method in brief: as §1
[24] = tested on: Rattus norvegicus; experiment: Antiinflammatory activity in […] 50 mg/kg, ip pretreated Wistar rat assessed as inhibition of carrageenan-induced hind paw edema volume at 100 mg/kg, po administered 60 mins before carrageenan challenge measured after 3 hrs; assay type: functional; method in brief: as §2
[25] = tested on: Rattus norvegicus; experiment: Antiinflammatory activity in Wistar rat assessed as inhibition of carrageenan-induced hind paw edema volume at 100 mg/kg, po administered 60 mins before carrageenan challenge after 24 hrs relative to control; assay type: functional
[26] = tested on: Rattus norvegicus; experiment: Antiinflammatory activity in Wistar rat assessed as inhibition of carrageenan-induced hind paw edema volume at 100 mg/kg, po administered 60 mins before carrageenan challenge after 3 hrs relative to control; assay type: functional
[27] = tested on: Rattus norvegicus; experiment: Antiinflammatory activity in […] 50 mg/kg, ip pretreated Wistar rat assessed as inhibition of carrageenan-induced hind paw edema volume at 100 mg/kg, po administered 60 mins before carrageenan challenge measured after 6 hrs; assay type: functional; method in brief: as §2
[28] = tested on: Rattus norvegicus; experiment: Antiarthritic activity in Albino rat assessed as inhibition of Freund's complete adjuvant-induced paw volume at 100 mg/kg, po administered for 14 days daily once starting a day before adjuvant challenge measured on day 8; assay type: functional; method in brief: as §3

CCCCCCNC(=O)CC1CCc2cc(OC)c(OC)cc21 (stereo not drawn)
Activity [1]: 0.38 °C | Activity [2]: -0.56 °C | ED30 [3]: 24 mg/kg | Activity [4]: Non-toxic | inhibition (INH) [5]: 52.38% | UI [6]: 0 | inhibition in vivo at 100 mg/kg [7]: 39.4% | inhibition in vivo at 100 mg/kg [8]: 31.2% | Activity [9]: 0.54 °C | Activity [10]: -0.23 °C | Activity [11]: -0.94 °C | inhibition in vivo at 100 mg/kg [12]: 39.1% | inhibition (INH) [13]: 38.6% | inhibition (INH) [14]: 36.58% | inhibition in vivo at 100 mg/kg [15]: 46.9% | inhibition in vivo at 100 mg/kg [16]: 82.2% | inhibition in vivo at 100 mg/kg [17]: 39.8% | UI [18]: 0 | inhibition in vivo at 100 mg/kg [19]: 31% | Activity [20]: 0.53 °C | inhibition in vivo at 100 mg/kg [21]: 7.64 g | inhibition (INH) [22]: 45.45% | Activity [23]: 0.11 °C | inhibition (INH) [24]: 43.08% | inhibition in vivo at 100 mg/kg [25]: 43.3% | inhibition in vivo at 100 mg/kg [26]: 40.6% | inhibition (INH) [27]: 40.42% | inhibition in vivo at 100 mg/kg [28]: 28.8%
